This note sets out measurements from ChEMBL document CHEMBL1138180, “Design and synthesis of new tetrazolyl- and carboxy-biphenylylmethyl-quinazolin-4-one derivatives as angiotensin II AT1 receptor antagonists” (J Med Chem, 2006).

The target of test [1] is T1, Type-1 angiotensin II receptor (Homo sapiens) (UniProt P30556).
T1 sequence (whole entry): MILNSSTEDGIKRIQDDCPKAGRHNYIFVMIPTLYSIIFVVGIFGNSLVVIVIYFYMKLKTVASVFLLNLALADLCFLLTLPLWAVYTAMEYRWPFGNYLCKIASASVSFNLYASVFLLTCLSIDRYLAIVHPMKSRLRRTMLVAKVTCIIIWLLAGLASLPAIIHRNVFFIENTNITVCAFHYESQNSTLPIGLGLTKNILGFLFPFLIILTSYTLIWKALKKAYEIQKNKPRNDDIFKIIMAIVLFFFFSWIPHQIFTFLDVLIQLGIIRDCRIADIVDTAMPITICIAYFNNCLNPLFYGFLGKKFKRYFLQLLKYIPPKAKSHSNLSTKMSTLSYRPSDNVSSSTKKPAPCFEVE
Nature of the test: Displacement of [125I]-Sar(1)Ile(8)-Ang 2 from human AT1 receptor in CHO cells. The test is classed as cell-based. In outline: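 Membranes from CHO cells stably expressing human AT1 receptor, in 50 mM Tris-HCl pH 7.4 with 100 mM NaCl, 6 mM MgCl2 and 0.1% BSA. ~50 µg protein incubated 1 h at room temperature with 0.15 nM 125I-Sar1Ile8-Ang II, with or without competitor at 10 µM final. Bound ligand separated by centrifugation, counted as cpm. Control had DMSO and no competitor. Mean cpm ± SEM.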
(In general: In a radioligand displacement assay an active substance lowers the binding of a labelled ligand.)

Test [2] has as its system Rattus norvegicus. Nature of the test: Reduction of the systolic blood pressure in normotensive Sprague-Dawley rat at 3 mg/kg, ip. It counts as functional, organism-based. The arrangement: dose 3 mg/kg. Conditions: Artery. In outline:
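Normotensive male rats (230-250 g), n = 6 per group, given a single ip dose of 3 mg/kg in 0.1 mL DMSO, with a DMSO vehicle control. Systolic BP measured 2 h later by tail-cuff in conscious, cage-acclimatized rats in a 31-32 °C chamber. Mean % reduction versus control reported; ANOVA/LSD.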

Test [3] has as its system Rattus norvegicus. Nature of the test: Reduction of the systolic blood pressure in hypertensive Sprague-Dawley rat at 3 mg/kg, ip. The test is classed as functional, organism-based. The arrangement: dose 3 mg/kg. Conditions: Artery. The method in brief:
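Male rats (230-250 g) made hypertensive with DOCA 10 mg/kg sc daily plus 8% NaCl diet for 3-4 weeks. Single ip dose of 3 mg/kg in 0.1 mL DMSO, n = 6 per group. Systolic BP measured by tail-cuff in conscious rats 24 h before and 2 h after dosing. Normotensive and hypertensive DMSO controls included. Mean ± SE, ANOVA/LSD.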

Activity calls are given as the source filed them. The calls are words filed in the database; no cut-off is given here.

For `CSc1nc2ccccc2c(=O)n1Cc1ccc(-c2ccccc2-c2nn[nH]n2)cc1`, the result (in test [1]; in the test with Rattus norvegicus [2]; in the test on Rattus norvegicus [3]) was Active.

Regarding `Oc1nc(SCc2ccc(-c3ccccc3-c3nn[nH]n3)cc2)nc2ccccc12`, the outcome in test [1] was inactive.

In the case of `CCCCc1nc(Cl)c(CO)n1Cc1ccc(-c2ccccc2-c2nnn[nH]2)cc1`, the result (in test [1]; in the test on Rattus norvegicus [2]; in the test with Rattus norvegicus [3]) was Active.

For the molecule `CSc1nc2ccccc2c(=O)n1Cc1ccc(-c2ccccc2C(=O)O)cc1`, the outcome (in test [1]; with Rattus norvegicus [2]; in the test on Rattus norvegicus [3]) was Active.

With `O=c1[nH]c2ccccc2c(=O)n1Cc1ccc(-c2ccccc2-c2nn[nH]n2)cc1`, the outcome (in test [1]; in the test on Rattus norvegicus [2]; in the test on Rattus norvegicus [3]) was Active.
